Screening data (PubChem BioAssay)
Most compounds without a hit are left out; they make up all but 3.2% or so of the library.
FAK inh: inhibitors of human focal adhesion kinase; Q05397; biochemical FAK kinase activity assay; inhibition, %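 (tested at 7 µM)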; 97,000 tested, 0.84% active; in the data active = inhibition above about 19%
PLK1 kinase inh: inhibitors of human PLK1 kinase; P53350; recombinant PLK1 kinase, TR-FRET peptide phosphorylation; inhibition, % at 10 µM; 97,000 tested, 0.53% active;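 active = inhibition of 50% or more in the single-concentration screen; inactive = inhibition below 50%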
EphB4 antag: blocks human EphB4 binding to ephrin-B2; P54760; EphB4 LBD / TNYL-RAW-Alexa532 peptide, fluorescence polarization; inhibition, % at 7 µM; 97,000 tested, 0.15% active;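 active = inhibition above the screen-wide mean inhibition plus 3 SD, cut at about 15% in these data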
PLK1 PBD inh: blocks phosphopeptide binding to human Plk1 polo box domain; P53350; Plk1 PBD phosphopeptide binding, fluorescence polarization; inhibition, %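 (tested at about 20 µM)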; 97,000 tested, 0.13% active; in the data active = inhibition above about 34%, passing the limit was not always enough
HIV Rev-RRE inh: inhibitors of HIV-1 Rev-RRE RNA interaction; P05866; Rev peptide-RRE RNA binding, FRET; inhibition, % at 8 µM; 97,000 tested, 0.79% active; AID 704;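 active = inhibition above the screen-wide mean plus 3 SD, cut at about 35% in these data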
Target sequence (P05866 whole entry, looked up): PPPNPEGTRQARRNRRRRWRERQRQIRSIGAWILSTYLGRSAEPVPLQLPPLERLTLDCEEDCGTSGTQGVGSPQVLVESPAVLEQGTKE
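System: Cy5-labelled duplex RRE RNA binding fluorescein-labelled HIV Rev peptide; Signal: fluorescein-to-Cy5 FRET, 480 nm excitation; Also added: labelled Rev peptide; Compound: one concentration, 8 µM nominal; Buffer or medium: HEPES pH 7.5 salt buffer with EDTA; Read-out: % inhibition of FRET ratio versus controls; Schedule: 5 min preincubation and 15 min binding, 25 °C.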
hDAT+cocaine: modulates human dopamine transporter uptake under cocaine; Q01959; LLC-PK1 hDAT cells, [14C]-dopamine uptake with cocaine IC80; actives deviate in either direction; B-score at 10 µM; 110,000 tested, 1.3% active; AID 449768;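 active = Z score or B-score, a plate-position-corrected score, falls beyond the plate's 99.7% confidence bounds, in either direction; inactive = both scores lie inside the 99.7% bounds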
Hits are given with their value; ! = not active in a repeat; [ ] = another dose, or the depositor's remark.

For Cc1ccnc(SCCn2c(N3CCCCC3)nc3c2c(=O)n(C)c(=O)n3C)n1 the results were FAK inh inactive, PLK1 kinase inh inactive, EphB4 antag 19.6, PLK1 PBD inh inactive, HIV Rev-RRE inh inactive and hDAT+cocaine inactive.
Screening Cc1nnc(-c2ccccc2)c(=O)n1/N=C/c1c(O)ccc2ccccc12 returned FAK inh inactive, PLK1 kinase inh inactive, EphB4 antag inactive, PLK1 PBD inh inactive, HIV Rev-RRE inh 130[fluorescence artefact?] and hDAT+cocaine inactive.
`N=c1c2c(n(Cc3ccccc3)c3c1CCC3)CCC2` gave FAK inh inactive, PLK1 kinase inh inactive, EphB4 antag inactive, PLK1 PBD inh inactive, HIV Rev-RRE inh inactive and hDAT+cocaine -4.2.
For Cc1nnc2sc(-c3csc4c3CCCC4)nn12 the results were FAK inh inactive, PLK1 kinase inh inactive, EphB4 antag inactive, PLK1 PBD inh inactive, HIV Rev-RRE inh inactive and hDAT+cocaine 3.36.
Screening COc1ccccc1NC(NC(=O)c1ccco1)C(=O)c1ccccc1 (stereo unspecified) returned FAK inh inactive, PLK1 kinase inh inactive, EphB4 antag inactive, PLK1 PBD inh inactive, HIV Rev-RRE inh inactive and hDAT+cocaine 34.9.
`C=CCN1C=C2C(=O)C(C)(OC(=O)CC)C(=O)C=C2C=C1CCCC` (stereo unspecified) gave hDAT+cocaine -2.8.
Screening CC(C)Cn1c(N)c(C(=O)COC(=O)c2cc(-c3ccccc3)nc3ccccc23)c(=O)n(C)c1=O returned hDAT+cocaine 2.5.
Screening CCCCC(=O)Nc1nc(C)c(-c2csc(Nc3ccccc3OC)n2)s1 returned FAK inh inactive, PLK1 kinase inh inactive, EphB4 antag inactive, PLK1 PBD inh inactive, HIV Rev-RRE inh inactive and hDAT+cocaine 2.8.
Cc1ccc(C2C(/C=C3/SC(=S)NC3=O)=C(c3cccs3)Oc3ccccc32)cc1 (stereo unspecified) was read as FAK inh inactive, PLK1 kinase inh inactive, EphB4 antag inactive, PLK1 PBD inh inactive, HIV Rev-RRE inh inactive and hDAT+cocaine inactive.
Screening CS(=O)(=O)N1CCN(C(=O)c2cc(-c3ccccc3)nc3ccccc23)CC1 returned FAK inh inactive, PLK1 kinase inh inactive, EphB4 antag inactive, PLK1 PBD inh inactive, HIV Rev-RRE inh inactive and hDAT+cocaine inactive.
For CCn1c(CSc2nnc(-c3cccnc3)n2-c2ccccc2C)nc2cc(C(=O)O)ccc21 the results were FAK inh inactive, PLK1 kinase inh inactive, EphB4 antag 30[fluorescence artefact?], PLK1 PBD inh inactive and HIV Rev-RRE inh inactive.
Cc1[nH]n(-c2ccccc2)c(=O)c1/C=N/c1ccccn1 was read as FAK inh inactive, PLK1 kinase inh inactive, EphB4 antag inactive, PLK1 PBD inh inactive, HIV Rev-RRE inh inactive and hDAT+cocaine inactive.
For Cc1ccccc1C(=O)c1cccn1CC(=O)NCc1ccc2c(c1)OCO2 the results were FAK inh inactive, PLK1 kinase inh inactive, EphB4 antag inactive, PLK1 PBD inh inactive, HIV Rev-RRE inh inactive and hDAT+cocaine inactive.
For CCCCSc1ccc(NC(=O)c2cccnc2)cc1 the results were FAK inh inactive, PLK1 kinase inh inactive, EphB4 antag inactive, PLK1 PBD inh inactive, HIV Rev-RRE inh inactive and hDAT+cocaine inactive.
Screening O=C1C(O)=C(O)C(=O)c2ccccc21 returned hDAT+cocaine inactive.
`O=C(c1ccc2c(c1)N(Cc1ccccc1)C(=O)c1ccccc1S2)N1CCCC1` gave FAK inh inactive, PLK1 kinase inh inactive, EphB4 antag inactive, PLK1 PBD inh inactive, HIV Rev-RRE inh inactive and hDAT+cocaine 3.3.
Screening COc1ccc(/C=N/NC(=O)Cc2csc(Nc3cccc(C(F)(F)F)c3)n2)c(OC)c1 returned FAK inh inactive, PLK1 kinase inh inactive, EphB4 antag inactive, PLK1 PBD inh inactive, HIV Rev-RRE inh inactive and hDAT+cocaine 2.7.
For CCOc1c(C)cc(-c2ncccc2O)cc1C the results were FAK inh inactive, PLK1 kinase inh inactive, EphB4 antag inactive, PLK1 PBD inh inactive, HIV Rev-RRE inh inactive and hDAT+cocaine -7.9!.
CC(C)c1onc(C(=O)N2CCN(Cc3ccccc3)CC2)c1[N+](=O)[O-] was read as hDAT+cocaine inactive.
CC1(c2nnc(-c3ccc(F)cc3)o2)CC(c2cccc(Cl)c2)=NO1 (stereo unspecified) was read as hDAT+cocaine inactive.
Cc1ccc(-c2nnc(NC3CCCCC3)c3ccccc23)cc1S(=O)(=O)N1CCN(C)CC1 was read as FAK inh inactive, PLK1 kinase inh inactive, EphB4 antag inactive, PLK1 PBD inh inactive, HIV Rev-RRE inh inactive and hDAT+cocaine 1.9.
For CCN1CCN(CCNC(=O)C2CCN(Cc3nc(-c4ccc(Cl)cc4)oc3C)CC2)CC1 the results were FAK inh inactive, PLK1 kinase inh 64.7, EphB4 antag inactive, PLK1 PBD inh inactive and HIV Rev-RRE inh inactive.
`CCOC(=O)c1c(NC(=O)C(F)(OC)C(F)(F)F)sc2c1CCN(C)C2` (stereo unspecified) gave FAK inh inactive, PLK1 kinase inh inactive, EphB4 antag inactive, PLK1 PBD inh inactive, HIV Rev-RRE inh 56 and hDAT+cocaine inactive.
Screening CCn1cc(C(=O)N2CCN(c3ccccn3)CC2)c2cc(OC)c(OC)cc2c1=O returned hDAT+cocaine -8.7.
`CC(C)(C)OC(=O)CNC(=O)c1[nH]cnc1C(=O)N[C@@H](CCCCNC(=O)OC(C)(C)C)C(=O)OC(C)(C)C` gave hDAT+cocaine 2.8.
Cc1nnc2sc(-c3ccncc3)nn12 was read as FAK inh inactive, PLK1 kinase inh inactive, EphB4 antag inactive, PLK1 PBD inh inactive, HIV Rev-RRE inh inactive and hDAT+cocaine inactive.
`C=CCn1c(SCC(=O)N2CCOCC2)nc2sc3c(c2c1=O)CCCC3` gave FAK inh inactive, PLK1 kinase inh inactive, EphB4 antag inactive, PLK1 PBD inh inactive, HIV Rev-RRE inh inactive and hDAT+cocaine 3.1.
`COC(=O)c1[nH]c2ccc(Br)cc2c1NC(=O)CN1CCN(C2CCCCC2)CC1` gave FAK inh inactive, PLK1 kinase inh inactive, EphB4 antag inactive, PLK1 PBD inh inactive, HIV Rev-RRE inh inactive and hDAT+cocaine 2.91.
For COC(=O)CSc1nc(C)cc(Oc2ccccc2)n1 the results were FAK inh inactive, PLK1 kinase inh 59, EphB4 antag inactive, PLK1 PBD inh inactive, HIV Rev-RRE inh inactive and hDAT+cocaine inactive.
Screening COc1cc2c(cc1OC)CN(CC(=O)Nc1ccccc1C#N)CC2 returned FAK inh inactive, PLK1 kinase inh inactive, EphB4 antag inactive, PLK1 PBD inh inactive, HIV Rev-RRE inh inactive and hDAT+cocaine inactive.
`CCc1ccccc1NC(=S)N1CCC(C(=O)c2ccc(F)cc2)CC1` gave FAK inh inactive, PLK1 kinase inh inactive, EphB4 antag inactive, PLK1 PBD inh inactive, HIV Rev-RRE inh inactive and hDAT+cocaine inactive.
